From paper PMC8562596 (Biochemistry, 2016)
Several values for one entry are separate records, joined by “and”; a condition that tells them apart may be missing. Identical values can stand only once. Like-named read-outs stand apart in the source and are kept apart here. Marks after values point to notes of the source that are not given here. Non-standard residues stand in square brackets, D forms with d. Residues, ends and D or L forms follow the SMILES beside them. 2Nal = N[C@@H](Cc1ccc2ccccc2c1)C(=O)O

Tests used:
HeLa cells [1] = experiment: Apparent endosomal escape efficiency; type: cell-based; conditions: for Apparent Endosomal Escape (γ, %): γ=(MFI^NF/MFI^Rho) of CPP over that of CPP 1 ×100%, 5 μM, 2 h
Method in brief: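 HeLa cells were seeded at 1.5 × 10^5 per well and grown overnight, then given 5 μM peptide for 2 h at 37 °C in medium. Separate peptide preparations were labelled with pH-sensitive naphthofluorescein or with rhodamine B through a miniPEG linker. Cells were DPBS-washed, trypsinised, pelleted and resuspended in DPBS for flow cytometry. NF used 633-nm excitation (APC channel) and Rho used 561-nm excitation (PE channel). γ is the NF/Rho mean-fluorescence ratio normalised to the reference peptide.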

[2] = determined by fluorescence correlation spectroscopy; ref [42]; cited from earlier work
[3] = Calcein release from LUVs; conditions: 20 μM peptide (Triton X-100 at 1%), over a 30-min period; Triton X-100 = 100%
Method in brief: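 Large unilamellar vesicles with a lipid composition mimicking the late endosomal membrane were loaded with the small-molecule dye calcein. They were then exposed to the cyclic peptide, and release of calcein from the vesicles was followed.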

HeLa cells [4] = conditions: relative to CPP 1 (100%); ref [40]; cited from earlier work
HeLa cells [5] = conditions: Rho-labeled, relative to CPP 1 (100%), ref [40]; cited from earlier work
HeLa cells [6] = conditions: NF-labeled, relative to CPP 1 (100%), ref [40]; cited from earlier work
HeLa cells [7] = experiment: Cytosolic entry of R9^NF in presence of unlabeled CPP, flow cytometry; type: cell-based; conditions: 5 μM unlabeled CPP
Method in brief: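 HeLa cells seeded at 1.5 × 10^5 per well, grown overnight, then exposed to naphthofluorescein-labeled R9 with or without 5 μM unlabeled cyclic CPP for 2 h in culture medium. Cells were washed twice with DPBS, detached with 0.25% trypsin, pelleted at 250G for 5 min, washed, resuspended in DPBS and read by flow cytometry for cytosolic NF fluorescence.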

HeLa cells [8] = experiment: Cellular uptake of FITC-labeled peptides, flow cytometry; type: cell-based; conditions: 9 vs cFΦR4, 11 vs 6, 12 vs 7, 5 μM, 2 h
Method in brief: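 Peptides carried an extra lysine on the Gln side chain, FITC-labelled at that lysine. HeLa cells were seeded at 1.5 × 10^5 per well, grown overnight and given 5 μM peptide for 2 h in culture medium. Cells were DPBS-washed twice, trypsin-detached, pelleted at 250G for 5 min, washed and resuspended in DPBS. Flow cytometry used 488-nm excitation and the FITC channel.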

HeLa cells [9] = experiment: Uptake of Rho-labeled CPPs under ATP depletion or at 4 °C, flow cytometry; type: cell-based
[10] = mouse, in vivo

For `N=C(N)NCCC[C@@H]1NC(=O)[C@H](CCCNC(=N)N)NC(=O)[C@H](CCCNC(=N)N)NC(=O)[C@H](Cc2ccc3ccccc3c2)NC(=O)[C@H](Cc2ccccc2)NC(=O)[C@H](CCC(N)=O)NC(=O)[C@H](CCCNC(=N)N)NC1=O` [CPP 1, cyclo(FΦRRRRQ)] (cyclo(F[2Nal]RRRRQ)), the “Apparent Endosomal Escape (γ, %)” value (HeLa cells [1]) was 100%.
In the case of RRRRRRRRR [R9, nonaarginine], the “Apparent Endosomal Escape (γ, %)” value (HeLa cells [1]) is given as 40 ± 5%, the “Cytosolic Delivery Efficiency (%)” value [2] is given as 4.4% and the “Calcein dye release from LUVs” value [3] is given as 1%.
In the case of Triton X-100, the “Calcein dye release from LUVs” value [3] is reported as 100%.
For YGRKKRRQRRR [Tat], the “Cytosolic Delivery Efficiency (%)” value [2] is listed as 2.0% and 2.0 ^c %, the “Apparent Endosomal Escape (γ, %)” value (HeLa cells [4]) is listed as 23 ± 4 ^b % and the “Total Cellular Uptake (MFI^Rho, %)” value (HeLa cells [5]) is listed as 43 ± 3 ^b %. The “Cytosolic Entry (MFI^NF, %)” value (HeLa cells [6]) was 9.9 ± 1.7 ^b %.
In the case of cyclo(FfΦRrRrQ) [CPP 12], the “Endosomal escape efficiency, fold relative to cFΦR4” value (HeLa cells [1]) is reported as 4.0 fold, the “Apparent Endosomal Escape (γ, %)” value (HeLa cells [1]) is reported as 402 ± 48% and the “Effect on the cytosolic entry of R9^NF” value (HeLa cells [7]) is reported as “minimal effect”.
With cyclo(fΦRrRrQ) [CPP 9] the “Endosomal escape efficiency, fold relative to cFΦR4” value (HeLa cells [1]) was 2.0 fold, the “Apparent Endosomal Escape (γ, %)” value (HeLa cells [1]) was 202 ± 20% and the “CPP activity (FITC uptake), fold more active than stereoisomer” value (HeLa cells [8]) was 6 fold. The “Decrease of total cellular uptake efficiency by energy depletion” value (HeLa cells [9]; ATP depletion with sodium azide and 2-deoxyglucose) was ~ 80%, the “Reduction of cellular entry at 4 °C” value (HeLa cells [9]; incubation at 4 °C) was at least 95% and the oral bioavailability [10] was “demonstrated oral bioavailability”.
In the case of penetratin, the “Calcein dye release from LUVs” value [3] is reported as 23%.
